Values after ≈ are worked out from the molar mass of the structure shown. Active and inactive are the calls of the source. The calls are words filed in the database; no cut-off is given here.
Key:
Trypanosoma cruzi [1] = assay: Antitrypanosomal activity against Trypanosoma cruzi Tulahuen C4 strain amastigotes infected in rat L6 cells measured after 96 hrs by inverted microscopy analysis; type: functional, organism-based; details: Tulahuen C4, L6, 96 h
Leishmania donovani = assay: Antileishmanial activity against Leishmania donovani MHOM/ET/67/L82 amastigotes measured after 72 hrs by alamar blue dye based fluorimetry analysis; type: functional, organism-based; details: MHOM/ET/67/L82, 72 h
L6 = assay: Cytotoxicity against rat L6 cells assessed as reduction in cell viability measured after 72 hrs by alamar blue dye based fluorimetry analysis; details: L6, 72 h
[2] = test system: Trypanosoma brucei rhodesiense; assay: Antitrypanosomal activity against Trypanosoma brucei rhodesiense STIB900 trypomastigotes incubated for 72 hrs by resazurin dye based fluorescence assay; type: functional, organism-based; details: STIB900, 72 h
[3] = Metabolic stability in human liver microsomes assessed as half-life measured after 60 mins in presence of NADPH generating system by LC-MS analysis; type: ADME, Microsome
[4] = Intrinsic clearance in human liver microsomes assessed per mg protein measured after 60 mins in presence of NADPH generating system by LC-MS analysis; type: ADME, Microsome; details: read-out: CLH
Trypanosoma cruzi [5] = assay: Antitrypanosomal activity against Trypanosoma cruzi Tulahuen strain trypomastigotes infected in rat H9c2 cells incubated for 72 hrs by DRAQ5 DNA dye based imaging analysis; type: functional, organism-based; details: H9c2, 72 h
[6] = Selectivity index, ratio of IC50 for cytotoxicity against rat H9c2 cells assessed as reduction in cell viability to IC50 for antitrypanosomal against Trypanosoma cruzi Tulahuen trypomastigotes infected in rat H9c2 cells; type: toxicity, cell-based; details: read-out: Ratio IC50
[7] = test system: Trypanosoma brucei brucei; assay: Antitrypanosomal activity against Trypanosoma brucei brucei Lister 427 strain blood stream form assessed as parasite growth inhibition at 10 uM incubated for 48 hrs by resazurin dye based fluorescence assay relative to control; type: functional; details: for inhibition at 10 µM: Lister 427, 48 h
In short: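 Alamar Blue (resazurin) growth-inhibition screen against T. b. brucei at 10 μM, the same assay used to find the original hit. Compounds reaching 50% or greater inhibition were then taken into concentration–response testing for IC50.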

Trypanosoma cruzi [8] = assay: Antitrypanosomal activity against Trypanosoma cruzi Tulahuen strain trypomastigotes infected in rat H9c2 cells at 10 uM incubated for 72 hrs by DRAQ5 DNA dye based imaging analysis relative to control; type: functional
[9] = Kinetic solubility of compound at pH 6.5 phosphate buffer by nephelometry; type: physicochemical; details: read-out: Kinetic_solubility
[10] = Kinetic solubility of compound at pH 2 by nephelometry; type: physicochemical; details: buffer, read-out: Kinetic_solubility
[11] = Metabolic stability in human liver microsomes assessed as degradation half-life measured after 60 mins in presence of NADPH generating system by LC-MS analysis; type: ADME, Microsome; details: read-out: T50
[12] = Protein binding in human plasma by HPLC-MS analysis; type: ADME, cell-free; details: read-out: PPB (converted)
[13] = Partition coefficient, log D of compound at pH 7.4 by HPLC; type: physicochemical; details: octanol/water
[14] = Selectivity index, ratio of IC50 for cytotoxicity against human HEK293 cells assessed as reduction in cell viability to IC50 for antitrypanosomal activity against Trypanosoma brucei brucei Lister 427 blood stream form; type: toxicity, cell-based; details: read-out: Ratio IC50
[15] = test system: Trypanosoma brucei brucei; assay: Antitrypanosomal activity against Trypanosoma brucei brucei Lister 427 strain blood stream forms incubated for 48 hrs by resazurin dye based fluorescence assay; type: functional, organism-based; details: Lister 427, 48 h
Plasmodium falciparum = assay: Antiplasmodial activity against chloroquine and pyrimethamine resistant erythrocytic stage of Plasmodium falciparum K1 strain assessed as reduction in [3H]hypoxanthine incorporation measured after 48 hrs by liquid scintillation counting method; type: functional, organism-based
[16] = Metabolic stability in mouse liver microsomes assessed as degradation half-life measured after 60 mins in presence of NADPH generating system by LC-MS analysis; type: ADME, Microsome; details: read-out: T50
[17] = Intrinsic clearance in mouse liver microsomes assessed per mg protein measured after 60 mins in presence of NADPH generating system by LC-MS analysis; type: ADME, Microsome; details: read-out: CLH

Compound	IC50 (Trypanosoma cruzi [5])	selectivity ratio [6]	inhibition at 10 µM [7]	selectivity ratio [14]	IC50 [15]	further results
O=C(NCCc1csc(-c2ccccc2)n1)c1ccccc1F						IC50 (Trypanosoma cruzi [1]): 1100 nM; IC50 (Leishmania donovani): 11000 nM; IC50 (L6): 79000 nM; IC50 [2]: 420 nM
CCN(CC)C(=O)NCCc1csc(-c2ccc(F)cc2F)n1	250 nM	> 199				half-life [3]: 8 min; microsomal CLint [4]: 177 µL/min/mg
O=C(NCCc1csc(-c2ccccc2)n1)c1cccc(S(F)(F)(F)(F)F)c1			< 50%			inhibition at 10 µM (Trypanosoma cruzi [8]): < 50%
O=C(NCCc1csc(-c2ccccc2)n1)N1CCCCC1	39 nM					solubility kinetic [9]: 25 µg/mL (≈ 79.3 µM); solubility kinetic [10]: 50 µg/mL (≈ 159 µM); microsomal CLint [4]: 244 µL/min/mg; half-life [11]: 7 min; fraction unbound [12]: 0.1; logD [13]: 3.2
N#Cc1ccc(C(=O)NCCc2csc(-c3ccccc3)n2)cc1	400 nM	> 126	< 50%			
O=C(Cc1ccc2c(c1)OCO2)NCCc1csc(-c2ccccc2)n1	40000 nM	> 1.2	< 50%			
O=C(NCCc1csc(-c2ccc(F)cc2F)n1)c1cc(F)ccc1F	130 nM	> 398				half-life [3]: 6 min; microsomal CLint [4]: 231 µL/min/mg
O=CNCCc1csc(-c2ccccc2)n1			< 50%			inhibition at 10 µM (Trypanosoma cruzi [8]): < 50%
O=C(NCCc1csc(-c2ccccc2)n1)c1cccc(C(F)(F)F)c1				1.8	11600 nM	inhibition at 10 µM (Trypanosoma cruzi [8]): < 50%
CC(C)(C)C(=O)NCCc1csc(-c2cccc(F)c2)n1						IC50 (Trypanosoma cruzi [1]): 2300 nM; IC50 (Plasmodium falciparum): 35000 nM; IC50 (Leishmania donovani): 46000 nM; IC50 (L6): 62000 nM; IC50 [2]: 1500 nM
O=C(NCCc1csc(-c2ccccc2)n1)c1ccccn1				139	300 nM	IC50 (Trypanosoma cruzi [1]): 900 nM; IC50 (Plasmodium falciparum): 65000 nM; IC50 (Leishmania donovani): 12000 nM; IC50 (L6): 66000 nM; IC50 [2]: 220 nM
O=C(CC1CC2CCC1C2)NCCc1csc(-c2ccccc2)n1 (racemic)			< 50%			
O=C(Cc1ccccc1)NCCc1csc(-c2ccccc2)n1			< 50%			
O=C(NCCc1csc(-c2ccccc2)n1)N1CCCC1	320 nM					solubility kinetic [9]: 50 µg/mL (≈ 166 µM); solubility kinetic [10]: > 100 µg/mL; IC50 (Trypanosoma cruzi [1]): 96 nM; microsomal CLint [4]: 177 µL/min/mg; IC50 (Leishmania donovani): 17000 nM; IC50 (L6): 144000 nM; half-life [11]: 10 min; fraction unbound [12]: 0.14; IC50 [2]: 46 nM; logD [13]: 2.8
COc1ccc(C(=O)NCCc2csc(-c3ccccc3)n2)cc1			< 50%			
O=C(NCCc1csc(-c2ccccc2)n1)c1cnco1			< 50%			inhibition at 10 µM (Trypanosoma cruzi [8]): < 50%
O=C(NCCc1csc(-c2ccccc2)n1)C1CCCC1						microsomal CLint [4]: 296 µL/min/mg; half-life [11]: 6 min
N#Cc1ccccc1C(=O)NCCc1csc(-c2ccccc2)n1			< 50%			
O=C(NCCc1csc(-c2ccc(F)cc2)n1)N1CCCCC1	30 nM	> 1580		431	24 nM	microsomal CLint [4]: 160 µL/min/mg; half-life [16]: < 2 min; half-life [11]: 11 min; microsomal CLint [17]: > 1600 µL/min/mg
O=S(=O)(NCCc1csc(-c2ccccc2)n1)N1CCCC1	32000 nM					inhibition [7]: inactive
CS(=O)(=O)c1cccc(C(=O)NCCc2csc(-c3ccccc3)n2)c1	40000 nM	> 1.2		4.9	8500 nM	
O=C(NCCc1csc(-c2ccccc2)n1)c1cccc(O)c1			< 50%			
COc1ccc(-c2nc(CCNC(=O)N3CCCCC3)cs2)cc1			> 50%			inhibition at 10 µM (Trypanosoma cruzi [8]): < 50%
O=C(NCCc1csc(-c2ccccc2)n1)c1ccccc1O	7900 nM	> 3		18	2300 nM	

Compound	IC50 (Trypanosoma cruzi [5])	selectivity ratio [6]	inhibition at 10 µM [7]	selectivity ratio [14]	IC50 [15]	further results
CCC(=O)NCCc1csc(-c2ccccc2)n1			< 50%			inhibition at 10 µM (Trypanosoma cruzi [8]): < 50%
CC(C)(C)C(=O)NCCc1csc(-c2ccccc2)n1	6300 nM	> 7.9		50	1700 nM	
N#Cc1ccccc1-c1nc(CCNC(=O)N2CCCCC2)cs1	790 nM	> 63		148	560 nM	
O=C(NCCc1csc(-c2cccs2)n1)C1CCCC1	10000 nM	> 5		35	2400 nM	
CC(C)N(C(=O)NCCc1csc(-c2ccccc2)n1)C(C)C	32000 nM	> 1.5		10	9600 nM	
CC(C)OC(=O)NCCc1csc(-c2ccccc2)n1	400 nM	> 125		385	220 nM	
CCN(CC)C(=O)NCCc1csc(-c2ccccc2)n1	1000 nM	> 50		320	260 nM	
O=C(NCCc1csc(-c2ccccc2)n1)c1cccc2ccccc12			< 50%			
O=C(NCCc1csc(-c2ccccc2)n1)c1ccc(Cl)cc1			< 50%			
CC(=O)NCCc1csc(-c2ccccc2)n1			< 50%			inhibition at 10 µM (Trypanosoma cruzi [8]): < 50%
O=C(NCCc1csc(-c2ccccc2)n1)c1cnccn1	32000 nM	> 1.5		20	4100 nM	
O=C(NCCc1csc(-c2cccc(F)c2)n1)N1CCCCC1				398	26 nM	microsomal CLint [4]: 445 µL/min/mg; half-life [16]: < 2 min; half-life [11]: 4 min; microsomal CLint [17]: > 1600 µL/min/mg
CC(C)C(=O)NCCc1csc(-c2ccccc2)n1	40000 nM	> 1.2		16	5300 nM	
CC(C)N(C)C(=O)NCCc1csc(-c2ccccc2)n1	1000 nM	> 50		212	390 nM	
O=C(NCCc1csc(-c2cccnc2)n1)C1CCCC1	20000 nM	> 2.5		13	6600 nM	
CC(C)OC(=O)NCCc1csc(-c2ccc(F)cc2F)n1	130 nM	> 398				half-life [3]: 10 min; microsomal CLint [4]: 135 µL/min/mg
C[Si](C)(C)C#Cc1cccc(C(=O)NCCc2csc(-c3ccccc3)n2)c1	2000 nM	> 12		2.9	3600 nM	
O=C(NCCc1csc(-c2ccccc2F)n1)N1CCCCC1	10 nM	> 3980		650	16 nM	microsomal CLint [4]: 439 µL/min/mg; half-life [16]: < 2 min; half-life [11]: 4 min; microsomal CLint [17]: > 1600 µL/min/mg
Cc1ccc(C(=O)NCCc2csc(-c3ccccc3)n2)cc1	40000 nM	1.2	< 50%			
O=S(=O)(NCCc1csc(-c2ccccc2)n1)c1ccccc1	20000 nM					inhibition [7]: inactive
CC(C)(C)OC(=O)NCCc1csc(-c2ccccc2)n1			< 50%			
CC(C)NC(=O)NCCc1csc(-c2ccccc2)n1	1600 nM	> 31		93	900 nM	
O=C(NCCc1csc(-c2ccccc2)n1)c1ccc2ccccc2c1	16000 nM	> 3.1	< 50%			
Cc1cccc(C(=O)NCCc2csc(-c3ccccc3)n2)c1	6300 nM	> 7.9		21	3900 nM	
